From publication PMC8177775 (Cancer Science, 2021)

Test system: Japanese patients with solid tumors
Experiment: Phase I dose-escalation study: safety, tolerability, DLT and MTD
Assay type: in vivo, human
Conditions: for Tolerability: dose level of up to 90 mg
Method in brief: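 Oral test compound (tosylate salt) was given QD on days 1–21 of 28-day cycles in cohorts of 3–6 patients at 60, 90 or 120 mg. Escalation used a modified continual reassessment method (Bayesian logistic regression, escalation with overdose control). DLT window was cycle 1 (28 days). AEs were coded with MedDRA 18.0 and graded by CTCAE v4.0 (Japanese). Analysis covered patients receiving ≥1 dose.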

[1] = Cohort 3 120 mg/d (n = 4), All grades
[2] = Cohort 3 120 mg/d (n = 4), Grade ≥ 3

CC1(C)CCC2(CC1)N[C@@H](C(=O)N[C@@H]1CC[C@@H](C(N)=O)OC1)[C@H](c1ccnc(Cl)c1F)[C@]21C(=O)Nc2cc(Cl)ccc21 [milademetan, Milademetan]
TEAE: Hypophosphataemic rickets [1]: 0 (0.0) n (%) | TEAE: Jaundice cholestatic [1]: 0 (0.0) n (%) | TEAE: Lymphangiosis carcinomatosa [1]: 0 (0.0) n (%) | TEAE: Lymphocyte count decreased [1]: 2 (50.0) n (%) | TEAE: Nausea [1]: 3 (75.0) n (%) | TEAE: Neutrophil count decreased [1]: 2 (50.0) n (%) | TEAE: Platelet count decreased [1]: 3 (75.0) n (%) | TEAE: Pyrexia [1]: 1 (25.0) n (%) | TEAE: Sepsis [1]: 1 (25.0) n (%) | TEAE: Urinary tract infection [1]: 0 (0.0) n (%) | TEAE: Vomiting [1]: 2 (50.0) n (%) | TEAE: White blood cell count decreased [1]: 2 (50.0) n (%) | TEAE: Alanine aminotransferase increased [2]: 1 (25.0) n (%) | TEAE: Anemia [2]: 0 (0.0) n (%) | TEAE: Aspartate aminotransferase increased [2]: 1 (25.0) n (%) | TEAE: Constipation [2]: 0 (0.0) n (%) | TEAE: Decreased appetite [2]: 0 (0.0) n (%) | TEAE: Diarrhea [2]: 0 (0.0) n (%) | TEAE: Disease progression [2]: 1 (25.0) n (%) | TEAE: Fatigue [2]: 0 (0.0) n (%) | TEAE: Hypoalbuminemia [2]: 0 (0.0) n (%) | TEAE: Hyponatremia [2]: 1 (25.0) n (%) | TEAE: Hypophosphataemic rickets [2]: 0 (0.0) n (%) | TEAE: Jaundice cholestatic [2]: 0 (0.0) n (%) | TEAE: Lymphangiosis carcinomatosa [2]: 0 (0.0) n (%) | TEAE: Lymphocyte count decreased [2]: 1 (25.0) n (%) | TEAE: Nausea [2]: 0 (0.0) n (%) | TEAE: Neutrophil count decreased [2]: 1 (25.0) n (%) | TEAE: Platelet count decreased [2]: 3 (75.0) n (%) | TEAE: Pyrexia [2]: 0 (0.0) n (%) | TEAE: Sepsis [2]: 1 (25.0) n (%) | TEAE: Urinary tract infection [2]: 0 (0.0) n (%) | TEAE: Vomiting [2]: 0 (0.0) n (%) | TEAE: White blood cell count decreased [2]: 1 (25.0) n (%) | TEAE: Alanine aminotransferase increased (Total (n = 18), All grades): 4 (22.2) n (%) | TEAE: Anemia (Total (n = 18), All grades): 9 (50.0) n (%) | TEAE: Aspartate aminotransferase increased (Total (n = 18), All grades): 4 (22.2) n (%) | TEAE: Constipation (Total (n = 18), All grades): 5 (27.8) n (%) | TEAE: Decreased appetite (Total (n = 18), All grades): 11 (61.1) n (%) | TEAE: Diarrhea (Total (n = 18), All grades): 5 (27.8) n (%) | TEAE: Disease progression (Total (n = 18), All grades): 1 (5.6) n (%) | TEAE: Fatigue (Total (n = 18), All grades): 9 (50.0) n (%) | TEAE: Hypoalbuminemia (Total (n = 18), All grades): 8 (44.4) n (%) | TEAE: Hyponatremia (Total (n = 18), All grades): 5 (27.8) n (%) | TEAE: Hypophosphataemic rickets (Total (n = 18), All grades): 1 (5.6) n (%) | TEAE: Jaundice cholestatic (Total (n = 18), All grades): 1 (5.6) n (%) | TEAE: Lymphangiosis carcinomatosa (Total (n = 18), All grades): 1 (5.6) n (%) | TEAE: Lymphocyte count decreased (Total (n = 18), All grades): 4 (22.2) n (%) | TEAE: Nausea (Total (n = 18), All grades): 13 (72.2) n (%) | TEAE: Neutrophil count decreased (Total (n = 18), All grades): 5 (27.8) n (%) | TEAE: Platelet count decreased (Total (n = 18), All grades): 11 (61.1) n (%) | TEAE: Pyrexia (Total (n = 18), All grades): 4 (22.2) n (%) | TEAE: Sepsis (Total (n = 18), All grades): 1 (5.6) n (%) | TEAE: Urinary tract infection (Total (n = 18), All grades): 1 (5.6) n (%) | TEAE: Vomiting (Total (n = 18), All grades): 5 (27.8) n (%) | TEAE: White blood cell count decreased (Total (n = 18), All grades): 9 (50.0) n (%) | TEAE: Alanine aminotransferase increased (Total (n = 18), Grade ≥ 3): 2 (11.1) n (%) | TEAE: Anemia (Total (n = 18), Grade ≥ 3): 3 (16.7) n (%) | TEAE: Aspartate aminotransferase increased (Total (n = 18), Grade ≥ 3): 1 (5.6) n (%) | TEAE: Constipation (Total (n = 18), Grade ≥ 3): 0 (0.0) n (%) | TEAE: Decreased appetite (Total (n = 18), Grade ≥ 3): 0 (0.0) n (%) | TEAE: Diarrhea (Total (n = 18), Grade ≥ 3): 0 (0.0) n (%) | TEAE: Disease progression (Total (n = 18), Grade ≥ 3): 1 (5.6) n (%) | TEAE: Fatigue (Total (n = 18), Grade ≥ 3): 0 (0.0) n (%) | TEAE: Hypoalbuminemia (Total (n = 18), Grade ≥ 3): 0 (0.0) n (%) | TEAE: Hyponatremia (Total (n = 18), Grade ≥ 3): 2 (11.1) n (%) | TEAE: Hypophosphataemic rickets (Total (n = 18), Grade ≥ 3): 1 (5.6) n (%) | TEAE: Jaundice cholestatic (Total (n = 18), Grade ≥ 3): 1 (5.6) n (%) | TEAE: Lymphangiosis carcinomatosa (Total (n = 18), Grade ≥ 3): 1 (5.6) n (%) | TEAE: Lymphocyte count decreased (Total (n = 18), Grade ≥ 3): 1 (5.6) n (%) | TEAE: Nausea (Total (n = 18), Grade ≥ 3): 0 (0.0) n (%) | TEAE: Neutrophil count decreased (Total (n = 18), Grade ≥ 3): 1 (5.6) n (%) | TEAE: Platelet count decreased (Total (n = 18), Grade ≥ 3): 4 (22.2) n (%) | TEAE: Pyrexia (Total (n = 18), Grade ≥ 3): 0 (0.0) n (%) | TEAE: Sepsis (Total (n = 18), Grade ≥ 3): 1 (5.6) n (%) | TEAE: Urinary tract infection (Total (n = 18), Grade ≥ 3): 1 (5.6) n (%) | TEAE: Vomiting (Total (n = 18), Grade ≥ 3): 0 (0.0) n (%) | TEAE: White blood cell count decreased (Total (n = 18), Grade ≥ 3): 1 (5.6) n (%) | Drug-related TEAE: anemia, frequency (all 18 patients): 38.9% | Grade ≥ 3 TEAE: ALT increased (all 18 patients): 2 n | Grade ≥ 3 TEAE: anemia (all 18 patients): 3 n | Grade ≥ 3 TEAE: hyponatremia (all 18 patients): 2 n | Grade ≥ 3 TEAE: platelet count decreased (all 18 patients): 4 n | TEAE: anemia, frequency (all 18 patients, all grades): 50.0% | TEAE: decreased appetite, frequency (all 18 patients, all grades): 61.1% | TEAE: fatigue, frequency (all 18 patients, all grades): 50.0% | TEAE: nausea, frequency (all 18 patients, all grades): 72.2% | TEAE: platelet count decreased, frequency (all 18 patients, all grades): 61.1% | TEAE: white blood cell count decreased, frequency (all 18 patients, all grades): 50.0% | Dose interruption because of decreased appetite (all cohorts): 2 n | Dose interruption because of nausea (all cohorts): 6 n | Dose interruption because of platelet count decreased (all cohorts): 4 n | Dose interruptions (all cohorts): ten patients | Dose reduction due to TEAEs (all cohorts): No patients required a dose reduction | Maximum tolerated dose (MTD) (days 1 to 21 of a 28-day cycle): 90 mg/day | Tolerability (once-daily 21/28-day schedule): well tolerated | Tolerability (once-daily 21/28-day schedule, listed as Milademetan): generally safe and well tolerated | Patients who developed serious TEAEs (four at 90 mg, one at 60 mg, one at 120 mg, eight serious TEAEs): Six patients | Changes in laboratory parameters (other than platelet count decreased), vital signs, electrocardiogram (hematology, blood chemistry, coagulation, urinalysis, vital signs, ECG): no clinically relevant changes | Patients with at least one drug-related TEAE (of 18 patients): 18 patients | Maximum tolerated dose (MTD) (once-daily 21/28-day schedule): 90 mg | Recommended dose for phase II (once-daily 21/28-day schedule): 90 mg | Withdrawal from the study because of TEAEs (one in 90-mg cohort, two in 120-mg cohort): Three patients withdrew | Serious TEAEs, percentage of patients (six out of 18 patients): 33.3%
